Screens (PubChem BioAssay)
Compounds with a hit are over-represented: about 0.96% of the library has one in this group of screens.
T cell modulator: T cell immune modulators affecting CD8 T cell-vesicle binding. 2C CD8+ T cell-vesicle binding, flow cytometry; stronger effect = lower value. response (vesicle binding), % at 7 µM. 330,000 tested, 0.068% active. AID 2052;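 active = response, share of CD8 T cells binding vesicles, and their 90th percentile fluorescence all below set limits, cut at about 80% in these data, passing the limit was not always enough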;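 also: values below 100% mean blocked vesicle binding to the CD8+ T cells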
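Assay system – 2C mouse CD8+ T cells · Also added – QL9-loaded Drosophila micro-vesicles · Timing – Cell–vesicle co-incubation 1.5 h at 37 °C, staining 20 min on ice · Signal – flow cytometry of vesicle-bound cells · Measure – percent CD8+ FL2 mean versus row control · Controls – Peptide-free naked vesicles (low) and QL9 vesicles with 0.7% DMSO vehicle (high)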
RPL19A TOR yeast: alters RPL19A-GFP fluorescence in TOR pathway yeast screen. percent response vs DMSO, % at 10 µM. 330,000 tested, 0.3% active. S. cerevisiae RPL19A-GFP strain, flow cytometry, 3 h; stronger effect = lower value;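 active = percent response vs DMSO below 50%; inconclusive = fewer than 70 events counted for the yeast strain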;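 also: median channel GFP fluorescence of the barcoded RPL19A-GFP strain; ratio of sample median GFP to plate DMSO average so 100% = DMSO; lower means less RPL19A-GFP as with rapamycin TOR inhibition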
MEP2 TOR yeast: modulators of TOR pathway MEP2-GFP in S. cerevisiae; S. cerevisiae MEP2-GFP strain, flow cytometry GFP, 3 h; 100% = DMSO control level; GFP response vs DMSO, % at 10 µM; 330,000 tested, 0.51% active; AID 2016;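 active = GFP response versus DMSO above a set limit, roughly screen mean plus 3 SD, cut at about 180% in these data; inconclusive = fewer than 70 cells counted for a yeast strain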;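 also: median GFP fluorescence of the barcode-gated MEP2-GFP cells per well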
AGP1-GFP MLPCN: modulators of TOR pathway AGP1-GFP in S. cerevisiae. S. cerevisiae AGP1-GFP multiplex flow cytometry, 3 h; GFP as percent of DMSO wells. 320,000 tested, 0.02% active. GFP response vs DMSO, % at 10 µM;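 active = GFP response relative to DMSO above a set limit, near screen average plus 3 SD, cut at about 150% in these data; inconclusive = fewer than 70 cells counted for the yeast strain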;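 also: median GFP channel fluorescence of the gated AGP1 strain per well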
CIT2 TOR yeast: modulators of TOR pathway CIT2-GFP in S. cerevisiae; 320,000 tested, 0.065% active; S. cerevisiae CIT2-GFP strain, flow cytometry, 3 h; 100 means same as DMSO wells; AID 2029; GFP response vs DMSO, % at 10 µM;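 active = GFP response relative to DMSO above a set limit, near the screen mean plus 3 SD, cut at about 150% in these data; inconclusive = Fewer than 70 cells measured for a yeast strain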;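 also: ratio of well median GFP fluorescence to mean of DMSO wells on the plate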
LAP4-GFP MLPCN: modulators of TOR pathway LAP4-GFP in S. cerevisiae; S. cerevisiae LAP4-GFP multiplex, flow cytometry GFP, 3 h; median GFP as percent of DMSO wells; GFP response vs DMSO, % at 10 µM; 320,000 tested, 0.34% active;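 active = GFP response vs DMSO above a set limit, about the screen mean plus 3 SD, cut at about 150% in these data; inconclusive = under 70 cell events counted for the yeast strain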
* = called active by the depositor; i = inactive; ? = inconclusive; . = not tested or not shown; [ ] = remark or other dose.

SMILES	T cell modulator	RPL19A TOR yeast	MEP2 TOR yeast	AGP1-GFP MLPCN	CIT2 TOR yeast	LAP4-GFP MLPCN
COc1ccccc1CNC(=O)CN(C)S(=O)(=O)c1ccc(Br)s1	231	21*[may fluoresce violet]	?	?	?	?
Cc1c(OC(C)C(=O)NCCN2CCOCC2)ccc2c(-c3ccccc3)cc(=O)oc12 (configuration not stated)	214	108	108	106	101	102
Cc1cc(C)n(C(=O)Cc2cn3ccsc3n2)n1	72*	97	105	100	106	93
O=C(CCC1CCCN(C(=O)c2ccsc2)C1)N1CCN(c2ccccn2)CC1 (configuration not stated)	551	96	94	103	76	92
COc1ccc(-c2cc(C(F)(F)F)nc(-n3ccnc3)n2)cc1	80	91	97	91	94	106
COc1ccc2c(c1)cc(C(=O)N[C@@H](Cc1ccccc1)C(=O)O)n2C	146	18*[may fluoresce violet]	467*[may fluoresce violet]	?	?	86
O=C(COC(=O)Cc1cccc(C(F)(F)F)c1)Nc1ccc2[nH]c(=O)[nH]c2c1	411	99	101	105	101	105
O=C(NNC(=O)c1sccc1-n1cccc1)c1ccccc1	567	98	98	97	111	96
Cc1ccc(CN2C(=O)[C@@H]3Cc4c([nH]c5ccccc45)C(C)(C)N3C2=O)cc1	542	100	93	85	90	137
CN(CC(=O)Nc1ccc(F)c(F)c1)S(=O)(=O)c1cccs1	217	27*[may fluoresce violet]	?	?	?	?
Cc1ccccc1C(=O)N=c1c(C#N)cc2c(=O)n3cccc(C)c3nc2n1Cc1ccco1	110	110	109	27	?	106
COc1ccc(C(=O)c2ccccc2)cc1	389	108	109	101	106	110
O=C(O)C(c1ccccc1)N1C(=O)/C(=C/c2cccs2)SC1=S (configuration not stated)	591	99	94	100	100	105
O=C(/C=C/c1ccccc1)Nc1ncn[nH]1	122	92	97	94	89	163*
O=C(O)Cn1cc(/C=C/[N+](=O)[O-])c2ccccc21	349	103	105	106	105	103
O=C(Nc1ccc(Cl)c(Cl)c1)N(CCCN1CCOCC1)Cc1cccnc1	369	50*[may fluoresce violet]	180*[may fluoresce violet]	19	?	91
Cc1cc(C(=O)Nc2ccc3c(c2)OCCO3)ccc1[N+](=O)[O-]	269	103	106	98	102	90
O=C(NC(=S)Nc1ccc2nc[nH]c2c1)c1ccccc1	179	95	114	120	168*[may fluoresce green]	108
COc1ccccc1C1c2ccc3ccccc3c2Oc2ncn(CCCO)c(=N)c21 (configuration not stated)	198	24*[may fluoresce violet]	352*[may fluoresce violet]	?	?	75
O=C(NCC1CCCO1)C1CCN(S(=O)(=O)N2CCCC2)CC1 (configuration not stated)	406	100	98	107	101	105
CC(NC(=O)c1ccc([N+](=O)[O-])o1)C12CC3CC(CC(C3)C1)C2 (configuration not stated)	162	16*[may fluoresce violet]	?	?	?	40
CCC(=O)Nc1ccc(NC(=S)NC(=O)c2cc3ccccc3o2)cc1	246	94	100	93	95	94
O=C(CSc1cn[nH]n1)Nc1ccc(Cl)cc1Cl	208	52	239*[may fluoresce violet]	?	?	76
CCN(CC)N=Nc1[nH]nc2nc(C)cc(C)c12	228	106	152	133	157*	138
Cc1ccc(Cc2cc(-c3ccc(C)cc3)n[nH]c2=O)cc1	143	96	87	99	96	102
SMILES	T cell modulator	RPL19A TOR yeast	MEP2 TOR yeast	AGP1-GFP MLPCN	CIT2 TOR yeast	LAP4-GFP MLPCN
O=C(NC(=S)Nc1ccc2ncccc2c1)c1ccccc1	379	99	102	98	95	102
O=C(CCNc1ccc(F)cc1)c1ccco1	164	44*[may fluoresce violet]	276*[may fluoresce violet]	22	?	98
Cc1nnc2sc(SCC(=O)Nc3nccs3)nn2c1=O	228	22*[may fluoresce violet]	235*[may fluoresce violet]	?	?	65
O=C(NCC(=O)N1CCOCC1)c1ccccc1	314	59	212*[may fluoresce violet]	15	?	94
CCOc1ccccc1-c1noc(CCC(=O)Nc2cccnc2)n1	795	68	223*	68	89	88
CC(=O)Nc1cccc(NC(=O)CSc2nc(C3CC3)nc3ccccc23)c1	145	107	102	102	106	93
CC(C(=O)Nc1ccccc1)N(C)CCOc1ccccc1 (configuration not stated)	799	40*[may fluoresce violet]	299*[may fluoresce violet]	61	?	97
O=C(C1CCN(S(=O)(=O)c2cccs2)CC1)N(c1ccccn1)C1CCCCC1	i	46*[may fluoresce violet]	85	?	?	104
CCCNc1c(NS(=O)(=O)c2cccc(C#N)c2)c(=O)oc2ccccc12	740	100	98	103	99	100
CCOC(=O)c1[nH]cnc1C(=O)Nc1ccc([N+](=O)[O-])cc1	182	33*[may fluoresce violet]	761*[may fluoresce violet]	?	?	60
O=C(CSc1cccc[n+]1[O-])c1cc2ccccc2o1	180	91	96	90	83	155*
CCc1cc(/C(Cc2csc(C)n2)=N/O)c(O)cc1O	216	44*[may fluoresce violet]	209*[may fluoresce violet]	.	?	91
CC(C)N(Cc1ccccc1)C(=O)COC(=O)c1cc[n+]([O-])cc1	293	100	100	100	102	102
CCOc1ccc(S(=O)(=O)n2ccnc2C)cc1	189	110	111	153*	108	106
COc1ccc(CCn2c3c(c(=O)[nH]c2=O)C(NC(=O)c2cccs2)(C(F)(F)F)C(=O)N3)cc1OC (configuration not stated)	740	98	104	101	89	108
Cc1cc(NC(=O)Cn2cc(C(F)(F)F)cc(Cl)c2=O)no1	411	62	224*[may fluoresce violet]	20	?	92
CC(C)c1cc(-c2cc(-c3ccc(Cl)cc3)on2)nc(NCC2CC2)n1	i	96	99	86	93	126
O=C(O)CNC(=O)c1ccc(OC(F)F)cc1	501	100	100	100	100	97
